Source: ChEMBL document CHEMBL1681779, “Design, synthesis and docking study of 5-amino substituted indeno[1,2-c]isoquinolines as novel topoisomerase I inhibitors” (Bioorg Med Chem, 2011)
Calls of active or inactive are those of the source. No cut-off for these calls is given here.

Columns and labels:
Col2 = experiment: Cytotoxicity against human Col2 cells by sulforhodamine B assay
HL-60 = experiment: Cytotoxicity against human HL60 cells by MTT assay; format: functional, cell-based
A549 = experiment: Cytotoxicity against human A549 cells by sulforhodamine B assay
SNU-638 = experiment: Cytotoxicity against human SNU638 cells by sulforhodamine B assay
HT-1080 = experiment: Cytotoxicity against human HT1080 cells by sulforhodamine B assay
[1] = target: T1, DNA topoisomerase 1 (Homo sapiens) (UniProt P11387); experiment: Inhibition of DNA topoisomerase 1 relative to 0.1 uM camptothecin
T1 sequence (whole entry): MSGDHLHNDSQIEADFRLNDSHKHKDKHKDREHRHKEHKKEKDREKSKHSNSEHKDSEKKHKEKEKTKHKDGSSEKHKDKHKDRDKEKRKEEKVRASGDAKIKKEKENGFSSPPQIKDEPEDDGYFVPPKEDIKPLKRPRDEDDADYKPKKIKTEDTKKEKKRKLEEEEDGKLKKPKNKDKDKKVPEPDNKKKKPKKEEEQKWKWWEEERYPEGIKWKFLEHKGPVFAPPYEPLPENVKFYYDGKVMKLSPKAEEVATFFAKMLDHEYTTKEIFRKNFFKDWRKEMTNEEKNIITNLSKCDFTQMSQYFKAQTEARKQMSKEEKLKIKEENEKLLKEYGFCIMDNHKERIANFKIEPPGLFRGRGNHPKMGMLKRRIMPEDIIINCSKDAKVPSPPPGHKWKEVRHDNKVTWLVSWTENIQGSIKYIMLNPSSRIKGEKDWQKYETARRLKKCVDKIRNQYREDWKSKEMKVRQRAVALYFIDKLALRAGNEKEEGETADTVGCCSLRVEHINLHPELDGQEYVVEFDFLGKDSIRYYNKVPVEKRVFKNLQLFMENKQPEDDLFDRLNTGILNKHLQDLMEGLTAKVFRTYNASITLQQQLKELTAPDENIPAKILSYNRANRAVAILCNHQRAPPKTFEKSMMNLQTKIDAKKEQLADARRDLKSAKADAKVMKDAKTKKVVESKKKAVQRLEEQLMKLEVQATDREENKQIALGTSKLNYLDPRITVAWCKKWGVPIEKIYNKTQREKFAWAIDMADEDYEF
Summary of the method: (§1)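 Relaxation assay with 500 ng supercoiled pBR322 DNA as substrate and 1 unit topo I. Reactions were run with or without compound, with camptothecin as reference, for 30 min at 37 °C.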

[2] = target: T1, DNA topoisomerase 1 (Homo sapiens); experiment: Inhibition of DNA topoisomerase 1-mediated supercoiled DNA relaxation at 0.1 mg/mL by agarose gel electrophoresis
Summary of the method: as §1

SK-MEL-2 = experiment: Cytotoxicity against human SK-MEL-2 cells at 0.001 mg/ml; format: functional, cell-based

Structure (SMILES) | inhibition [1] | inhibition [2] | IC50 (Col2) [µM] | IC50 (HL-60) [µM] | IC50 (A549) [µM] | IC50 (SNU-638) [µM] | IC50 (HT-1080) [µM] | Activity (SK-MEL-2)
CCN1CCN(c2nc3c(c4ccccc24)C(O)c2ccccc2-3)CC1 (stereo unspecified) |  |  | 19.2 | 29.4 | 20.9 | 18.9 | 8.66 | 
CC(=O)OC1c2ccccc2-c2nc(N3CCOCC3)c3ccccc3c21 (stereo unspecified) |  |  | 7.87 | 15.9 | 8.3 | 6.99 | 58.3 | 
OC1c2ccccc2-c2nc(N3CCOCC3)c3ccccc3c21 (stereo unspecified) |  |  | > 100 | 99.2 | 93.3 | > 100 | > 100 | 
CC1c2ccccc2-c2c1c1ccccc1c(=O)n2C (stereo unspecified) |  |  |  |  |  |  |  | Active
O=C1c2ccccc2-c2nc(N3CCOCC3)c3ccccc3c21 |  |  | 96.9 | > 100 | > 100 | > 100 | 69.2 | 
CCCCNc1nc2c(c3ccccc13)C(=O)c1ccccc1-2 |  |  | > 100 | > 100 | > 100 | > 100 | 48.2 | 
CN1CCN(c2nc3c(c4ccccc24)C(O)c2ccccc2-3)CC1 (stereo unspecified) |  |  | 28.3 | 13.4 | 18.1 | 9.01 | 4.87 | 
CN1CCN(c2nc3c(c4ccccc24)C(C)(O)c2ccccc2-3)CC1 (stereo unspecified) |  |  | 58 | 79.9 | 92.5 | 58.2 | 22.2 | 

Second part, led by results:

inhibition [1] | inhibition [2] | Structure (SMILES) | IC50 (Col2) [µM] | IC50 (HL-60) [µM] | IC50 (A549) [µM] | IC50 (SNU-638) [µM] | IC50 (HT-1080) [µM] | Activity (SK-MEL-2)
Active | Active | O=C1c2ccccc2-c2nc(N3CCNCC3)c3ccccc3c21 | 7.99 | 4.68 | 8.52 | 8.25 | 2.01 | 
 | Active | CCN1CCN(c2nc3c(c4ccccc24)Cc2ccccc2-3)CC1 | 7.74 | 9.98 | 8.19 | 3.25 | 19 | 
 | Active | CN1CCCN(c2nc3c(c4ccccc24)Cc2ccccc2-3)CC1 | 2.13 | 3.33 | 5.46 | 8.24 | 0.25 | 
 | Active | CCCCNc1nc2c(c3ccccc13)Cc1ccccc1-2 | 75.2 | 19.6 | 27.7 | 22.2 | 4.39 | 
 | Active | c1ccc2c(c1)Cc1c-2nc(N2CCOCC2)c2ccccc12 | 4.42 | 8.65 | 5.69 | 2.58 | 1.24 | 
Active | Active | CCN1CCN(c2nc3c(c4ccccc24)C(=O)c2ccccc2-3)CC1 | 6.45 | 4.21 | 7.1 | 5.85 | 1.23 | 
Active | Active | CN1CCN(c2nc3c(c4ccccc24)C(=O)c2ccccc2-3)CC1 | 7.77 | 6.35 | 8.19 | 7.98 | 5.36 | 
 | Active | CN1CCN(c2nc3c(c4ccccc24)Cc2ccccc2-3)CC1 | 10.1 | 5.87 | 11.4 | 19.8 | 3.85 | 
Active | Active | CN1CCCN(c2nc3c(c4ccccc24)C(=O)c2ccccc2-3)CC1 | 0.27 | 1.28 | 1.05 | 1.36 | 0.54 | 
Active |  | NCCNc1nc2c(c3ccccc13)C(=O)c1ccccc1-2 | 1.43 | 10.4 | 0.85 | 1.68 | 9.6 | 
Active |  | CCCCCCC1(O)c2ccccc2-c2nc(N3CCN(C)CC3)c3ccccc3c21 (stereo unspecified) | 6.24 | 8.55 | 7.21 | 12.4 | 2.57 | 
